Experimental findings from ChEMBL document CHEMBL3779802, “Synthesis of hybrid 4-deoxypodophyllotoxin-5-fluorouracil compounds that inhibit cellular migration and induce cell cycle arrest” (Bioorg Med Chem Lett, 2016) are described below.

For one experiment, the system named is HeLa. The experiment is described as follows: Cytotoxicity against human HeLa cells assessed as growth inhibition after 48 hrs by MTT assay. It counts as functional, cell-based. Put shortly: (§1)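 MTT assay with 48 h drug exposure on HeLa, A549, HCT-8 and HepG2 tumour cells and normal lung fibroblast WI-38. IC50 reported as the mean of three independent experiments.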

Experiment [1] relates to A549. The experiment is described as follows: Cytotoxicity against human A549 cells assessed as growth inhibition after 48 hrs by MTT assay. It counts as functional, cell-based. Particulars: A549, 48 h. Put shortly:
as §1
A general note: Tetrazolium assays rely on reduction of a dye to a coloured formazan, in cell work by metabolically active cells.

Experiment [2] is described as follows: Cytotoxicity against human HCT8 cells assessed as growth inhibition after 48 hrs by MTT assay. The class given is functional, cell-based. Particulars: HCT-8, 48 h. The method, boiled down: as §1
Another experiment concerns HepG2. The experiment is described as follows: Cytotoxicity against human HepG2 cells assessed as growth inhibition after 48 hrs by MTT assay. Particulars: HepG2, 48 h. It counts as functional, cell-based. The method, boiled down: as §1
A short description of experiment [3]: Cytotoxicity against human WI38 cells assessed as growth inhibition after 48 hrs by MTT assay. The class given is cell-based. Particulars: WI-38, 48 h. Put shortly: as §1
Experiment [4] deals with A549. The experiment can be described thus: Induction of apoptosis in human A549 cells assessed as nuclear fragmentation at 0.3 to 1 uM after 24 hrs by DAPI staining based fluorescence microscopy. It counts as functional, cell-based. The method, boiled down:
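A549 cells treated with 0, 0.3 or 1 μM for 24 h, stained with DAPI and viewed by fluorescence microscopy at 200×. Nuclei scored for fragmentation and loss of normal morphology.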

For experiment [5], the system named is A549. The experiment can be described thus: Cell cycle arrest in human A549 cells assessed as accumulation at G2/M phase after 24 hrs by propidium iodide staining based flow cytometry. The class given is functional. For orientation: Flow cytometry measures light scatter and fluorescence of single cells or particles in a stream.
The subject of experiment [6] is A549. The experiment can be described thus: Cell cycle arrest in human A549 cells assessed as accumulation at G1 phase at 0.1 uM after 24 hrs by propidium iodide staining based flow cytometry (reference value: 58.3%). It counts as functional.
The test system of experiment [7] is A549. The experiment can be described thus: Cell cycle arrest in human A549 cells assessed as accumulation at G1 phase at 0.5 uM after 24 hrs by propidium iodide staining based flow cytometry (reference value: 58.3%). It counts as functional.
Experiment [8] has as its system A549. The experiment is described as follows: Cell cycle arrest in human A549 cells assessed as accumulation at S phase at 0.1 uM after 24 hrs by propidium iodide staining based flow cytometry (reference value: 19.3%). It counts as functional.
Experiment [9] has as its system A549. The experiment is described as follows: Cell cycle arrest in human A549 cells assessed as accumulation at S phase at 0.5 uM after 24 hrs by propidium iodide staining based flow cytometry (reference value: 19.3%). The class given is functional.
Experiment [10] has as its system A549. The experiment is described as follows: Cell cycle arrest in human A549 cells assessed as accumulation at G2/M phase at 0.1 uM after 24 hrs by propidium iodide staining based flow cytometry (reference value: 22.4%). The class given is functional.
For experiment [11], the system named is A549. The experiment can be described thus: Cell cycle arrest in human A549 cells assessed as accumulation at G2/M phase at 0.5 uM after 24 hrs by propidium iodide staining based flow cytometry (reference value: 22.4%). It counts as functional.
For experiment [12], the system named is A549. The experiment can be described thus: Upregulation of cyclinB1 expression in human A549 cells at 0.5 to 2 uM after 24 hrs by Western blot analysis. It counts as functional, cell-based. Put shortly:
(§2)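 Western blot for cdc2, p-cdc2 and cyclin B1 in A549 cells treated with vehicle, 0.5 or 2 μM for 24 h.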
For orientation: In western blotting, separated proteins are transferred to a membrane and probed.

Experiment [13] concerns A549. The experiment can be described thus: Upregulation of cdc2 expression in human A549 cells at 0.5 to 2 uM after 24 hrs by Western blot analysis. The class given is functional, cell-based. The method, boiled down:
as §2

The test system of experiment [14] is A549. The experiment is described as follows: Downregulation of p-cdc2 expression in human A549 cells at 0.5 to 2 uM after 24 hrs by Western blot analysis. The class given is functional, cell-based. Put shortly:
as §2

In experiment [15] the test system is A549. The experiment can be described thus: Antimigratory activity in human A549 cells at 1 uM after 12 hrs by crystal violet staining based transwell migration assay. The class given is functional. The following applies: A549, 12 h. Put shortly:
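Transwell migration of A549 cells exposed to vehicle, 0.3 or 1 μM for 12 h. Stained migrated cells imaged at 200× and counted. Inhibition expressed relative to untreated control; mean ± SD of three independent experiments.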

Experiment [16] deals with A549. The experiment can be described thus: Upregulation of TIMP-1 expression in human A549 cells at 0.5 to 2 uM after 24 hrs by Western blot analysis. The class given is functional, cell-based.
Experiment [17] has as its system A549. The experiment can be described thus: Downregulation of MMP-9 expression in human A549 cells at 0.5 to 2 uM after 24 hrs by Western blot analysis. It counts as functional, cell-based.
Experiment [18] concerns A549. The experiment can be described thus: Upregulation of TIMP-1 expression in human A549 cells at 0.1 to 5 uM after 24 hrs by ELISA. The class given is functional, cell-based.
The subject of experiment [19] is A549. The experiment can be described thus: Downregulation of MMP-9 expression in human A549 cells at 0.1 to 5 uM after 24 hrs by ELISA. The class given is functional, cell-based. Put shortly: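 MMP-9 in A549 cells measured by ELISA after 24 h exposure to 0, 0.1, 0.5, 1.5 or 5.0 μM. Mean ± SD, n = 3.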
In experiment [20] the test system is A549. The experiment is described as follows: Cell cycle arrest in human A549 cells assessed as decrease in cell level at G1 phase after 24 hrs by propidium iodide staining based flow cytometry. The class given is functional.

Calls of active or inactive are those of the source. The rule behind the calls is not given here. A value given as a limit tells only on which side of the number the result lay.

With `COc1cc([C@@H]2c3cc4c(cc3C[C@H]3COC(=O)[C@@H]32)OCO4)cc(OC)c1OC(=O)CCC(=O)N1CCN(C(=O)Cn2cc(F)c(=O)[nH]c2=O)CC1`, the IC50 (in general, the concentration needed to halve the response being measured) turned out to be 15 µM with HeLa; 1.35 µM with A549 [1]; 9.01 µM in experiment [2]; 11.5 µM in the experiment on HepG2; 112 µM in experiment [3].
For `O=c1[nH]cc(F)c(=O)[nH]1` [FLUOROURACIL], the IC50 in experiment [2] turned out to be 32.3 µM; in the experiment with HepG2, 41.6 µM; in experiment [3] it was 38.9 µM.
As to `COc1cc([C@@H]2c3cc4c(cc3C[C@H]3COC(=O)[C@@H]32)OCO4)cc(OC)c1OC(=O)CCC(=O)NCCCCCCNC(=O)Cn1cc(F)c(=O)[nH]c1=O`, the IC50 with HeLa amounted to 4.03 µM; with A549 [1], 0.27 µM; in [2], 1.01 µM; with HepG2, 0.45 µM; in experiment [3], 114 µM. For the same compound, the outcome in the experiment on A549 [4], with A549 [12], with A549 [13], with A549 [14], in the experiment on A549 [16] and with A549 [17] was Active. Besides, the result in the experiment on A549 [18] and with A549 [19] was Active. For the same compound, the Activity entry in the experiment on A549 [5] was “Dose-dependent effect”; with A549 [6], 7.7%; in the experiment on A549 [7], 0.1%; with A549 [8], 45.1%; with A549 [9], 35.4%; with A549 [10] it was 47.2%. Moreover, the Activity is 64.5% with A549 [11] and “Dose-dependent effect” in the experiment on A549 [20]. For the same compound, in the experiment on A549 [15], the inhibition (as a rule, the drop in the measured response relative to a control, in per cent) at 1 µM amounted to 47%.
`COc1cc([C@@H]2c3cc4c(cc3C[C@H]3COC(=O)[C@@H]32)OCO4)cc(OC)c1O` [4'-DEMETHYLDEOXYPODOPHYLLOTOXIN]: the IC50 in the experiment with A549 [1] was 3.9 µM; in [2] it was 9.81 µM; in the experiment on HepG2, 16.5 µM; in experiment [3], 78.5 µM.
As to `COc1cc([C@@H]2c3cc4c(cc3C[C@H]3COC(=O)[C@@H]32)OCO4)cc(OC)c1OC(=O)NCCCNC(=O)Cn1cc(F)c(=O)[nH]c1=O`, the IC50 in the experiment on HeLa is 15.8 µM; with A549 [1], 11.7 µM; in [2], 5.26 µM; in the experiment on HepG2, > 100 µM; in experiment [3] it was 109 µM.
In the same order, the values of `COc1cc([C@@H]2c3cc4c(cc3C[C@H]3COC(=O)[C@@H]32)OCO4)cc(OC)c1OC(=O)N1CCN(CCCCn2cc(F)c(=O)[nH]c2=O)CC1` are 13.2 µM, 2.14 µM, 9.18 µM, 20.2 µM and 104 µM.
As for `COc1cc([C@@H]2c3cc4c(cc3C[C@H]3COC(=O)[C@@H]32)OCO4)cc(OC)c1OC(=O)NCCCCCCNC(=O)Cn1cc(F)c(=O)[nH]c1=O`, the half-inhibitory concentration (IC50) in the experiment on HeLa amounted to 13.2 µM; in the experiment on A549 [1] it was 0.14 µM; in experiment [2], 2.04 µM; in the experiment on HepG2, 11.7 µM; in [3] it was 87 µM.
As to `COc1cc([C@@H]2c3cc4c(cc3C[C@H]3COC(=O)[C@@H]32)OCO4)cc(OC)c1OC(=O)NCCCCNC(=O)Cn1cc(F)c(=O)[nH]c1=O`, the IC50 with HeLa was found to be 9.58 µM; in the experiment on A549 [1], 23.9 µM; in [2] it was 8.53 µM; with HepG2 it was 22.3 µM; in [3] it was 85.5 µM.
As for `COc1cc([C@@H]2c3cc4c(cc3C[C@H]3COC(=O)[C@@H]32)OCO4)cc(OC)c1OC(=O)N1CCN(C(=O)Cn2cc(F)c(=O)[nH]c2=O)CC1`, the IC50 with HeLa came out at 11.2 µM; in the experiment with A549 [1], 2.41 µM; in [2], 17.6 µM; in the experiment with HepG2, 14.3 µM; in [3], 121 µM.
The matching figures for `COc1cc([C@@H]2c3cc4c(cc3[C@@H](O[C@@H]3O[C@@H]5CO[C@@H](C)O[C@H]5[C@H](O)[C@H]3O)[C@H]3COC(=O)[C@H]23)OCO4)cc(OC)c1O` [ETOPOSIDE]: 12.1 µM, 23.9 µM, 10.9 µM, 27.1 µM and 35.8 µM.
